The source made the active and inactive calls. The calls are words filed in the database; no cut-off is given here.
Key:
[1] = system: MKN-74; assay: Induction of apoptosis in human MKN74 cells assessed as viable cells at 0.3 uM incubated for 72 hrs by Annexin-V-FITC/propidium iodide staining-based flow cytometric analysis (reference value: 76.84%); type: functional; details: MKN-74, 72 h, read-out: Activity
[2] = biological target: Fibroblast growth factor receptor 1 (Homo sapiens, UniProt P11362); assay: Inhibition of N-terminal GST fused human recombinant FGFR1 cytoplasmic domain (398 to 822 (end) residues) expressed in baculovirus expression system using FAM-labeled peptide and ATP as substrate preincubated for 10 mins followed by substrate addition measured after 1 hr by mobility shift assay
Chain of Fibroblast growth factor receptor 1 (P11362 whole entry, the tested form may be a part): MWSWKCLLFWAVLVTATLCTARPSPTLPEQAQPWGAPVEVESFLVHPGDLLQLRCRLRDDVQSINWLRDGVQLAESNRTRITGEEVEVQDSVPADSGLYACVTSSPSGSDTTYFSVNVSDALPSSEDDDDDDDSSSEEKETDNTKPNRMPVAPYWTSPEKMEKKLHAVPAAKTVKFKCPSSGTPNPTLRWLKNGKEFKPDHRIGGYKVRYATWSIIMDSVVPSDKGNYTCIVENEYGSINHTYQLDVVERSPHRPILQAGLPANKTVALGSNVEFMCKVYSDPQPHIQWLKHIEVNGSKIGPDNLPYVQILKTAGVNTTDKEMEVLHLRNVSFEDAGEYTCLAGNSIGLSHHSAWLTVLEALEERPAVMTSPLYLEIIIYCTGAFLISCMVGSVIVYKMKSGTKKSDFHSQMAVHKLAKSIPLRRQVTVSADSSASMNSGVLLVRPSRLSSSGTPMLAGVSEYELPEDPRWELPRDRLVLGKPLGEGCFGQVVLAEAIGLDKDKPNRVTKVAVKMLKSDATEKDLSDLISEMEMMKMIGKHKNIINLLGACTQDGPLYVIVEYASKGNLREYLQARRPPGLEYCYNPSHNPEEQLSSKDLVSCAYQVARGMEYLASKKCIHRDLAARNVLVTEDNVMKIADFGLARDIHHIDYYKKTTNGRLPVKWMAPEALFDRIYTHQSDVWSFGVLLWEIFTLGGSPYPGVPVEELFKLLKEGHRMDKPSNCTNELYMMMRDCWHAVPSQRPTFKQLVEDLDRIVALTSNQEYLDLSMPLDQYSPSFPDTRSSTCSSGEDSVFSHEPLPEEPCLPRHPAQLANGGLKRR

[3] = system: HT-29; assay: Induction of apoptosis in human HT-29 cells assessed as late apoptotic cells at 3 uM incubated for 72 hrs by Annexin-V-FITC/propidium iodide staining-based flow cytometric analysis (reference value: 6.12%); type: functional
[4] = biological target: Cyclin-dependent kinase 4 (Homo sapiens, UniProt P11802); assay: Inhibition of CDK4 (unknown origin) at 1 uM using FAM-labeled peptide and ATP as substrate preincubated for 10 mins followed by substrate addition measured after 1 hr by mobility shift assay
Chain of Cyclin-dependent kinase 4 (P11802 whole entry): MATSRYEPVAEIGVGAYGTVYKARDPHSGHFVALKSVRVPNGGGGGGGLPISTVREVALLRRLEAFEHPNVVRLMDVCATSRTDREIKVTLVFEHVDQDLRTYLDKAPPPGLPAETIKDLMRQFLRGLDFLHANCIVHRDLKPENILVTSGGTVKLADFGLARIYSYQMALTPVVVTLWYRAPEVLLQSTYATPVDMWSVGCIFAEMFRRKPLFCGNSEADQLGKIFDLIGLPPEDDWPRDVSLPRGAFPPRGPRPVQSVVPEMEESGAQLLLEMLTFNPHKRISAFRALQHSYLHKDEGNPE

[5] = system: HepG2; assay: Induction of apoptosis in human HepG2 cells incubated for 72 hrs by Annexin-V-FITC/propidium iodide staining-based flow cytometric analysis; type: functional, cell-based
[6] = Intrinsic clearance in human liver microsomes; type: ADME, Microsome; details: read-out: CLH
[7] = system: MKN-74; assay: Induction of apoptosis in human MKN74 cells assessed as late apoptotic cells at 1 uM incubated for 72 hrs by Annexin-V-FITC/propidium iodide staining-based flow cytometric analysis (reference value: 12.42%); type: functional
[8] = system: HT-29; assay: Induction of apoptosis in human HT-29 cells assessed as late apoptotic cells at 0.3 uM incubated for 72 hrs by Annexin-V-FITC/propidium iodide staining-based flow cytometric analysis (reference value: 6.12%); type: functional
[9] = biological target: T1, Cyclin-dependent kinase 2 (Homo sapiens, UniProt P24941); assay: Inhibition of CDK2 (unknown origin) using FAM-labeled peptide and ATP as substrate preincubated for 10 mins followed by substrate addition measured after 1 hr by mobility shift assay
[10] = biological target: Vascular endothelial growth factor receptor 1 (Homo sapiens, UniProt P17948); assay: Inhibition of GST-tagged human recombinant VEGFR1 cytoplasmic domain (781 to 1338 residues) expressed in baculovirus expression system using FAM-labeled peptide and ATP as substrate preincubated for 10 mins followed by substrate addition measured after 1 hr by mobility shift assay
Chain of Vascular endothelial growth factor receptor 1 (P17948 whole entry, the tested form may be a part): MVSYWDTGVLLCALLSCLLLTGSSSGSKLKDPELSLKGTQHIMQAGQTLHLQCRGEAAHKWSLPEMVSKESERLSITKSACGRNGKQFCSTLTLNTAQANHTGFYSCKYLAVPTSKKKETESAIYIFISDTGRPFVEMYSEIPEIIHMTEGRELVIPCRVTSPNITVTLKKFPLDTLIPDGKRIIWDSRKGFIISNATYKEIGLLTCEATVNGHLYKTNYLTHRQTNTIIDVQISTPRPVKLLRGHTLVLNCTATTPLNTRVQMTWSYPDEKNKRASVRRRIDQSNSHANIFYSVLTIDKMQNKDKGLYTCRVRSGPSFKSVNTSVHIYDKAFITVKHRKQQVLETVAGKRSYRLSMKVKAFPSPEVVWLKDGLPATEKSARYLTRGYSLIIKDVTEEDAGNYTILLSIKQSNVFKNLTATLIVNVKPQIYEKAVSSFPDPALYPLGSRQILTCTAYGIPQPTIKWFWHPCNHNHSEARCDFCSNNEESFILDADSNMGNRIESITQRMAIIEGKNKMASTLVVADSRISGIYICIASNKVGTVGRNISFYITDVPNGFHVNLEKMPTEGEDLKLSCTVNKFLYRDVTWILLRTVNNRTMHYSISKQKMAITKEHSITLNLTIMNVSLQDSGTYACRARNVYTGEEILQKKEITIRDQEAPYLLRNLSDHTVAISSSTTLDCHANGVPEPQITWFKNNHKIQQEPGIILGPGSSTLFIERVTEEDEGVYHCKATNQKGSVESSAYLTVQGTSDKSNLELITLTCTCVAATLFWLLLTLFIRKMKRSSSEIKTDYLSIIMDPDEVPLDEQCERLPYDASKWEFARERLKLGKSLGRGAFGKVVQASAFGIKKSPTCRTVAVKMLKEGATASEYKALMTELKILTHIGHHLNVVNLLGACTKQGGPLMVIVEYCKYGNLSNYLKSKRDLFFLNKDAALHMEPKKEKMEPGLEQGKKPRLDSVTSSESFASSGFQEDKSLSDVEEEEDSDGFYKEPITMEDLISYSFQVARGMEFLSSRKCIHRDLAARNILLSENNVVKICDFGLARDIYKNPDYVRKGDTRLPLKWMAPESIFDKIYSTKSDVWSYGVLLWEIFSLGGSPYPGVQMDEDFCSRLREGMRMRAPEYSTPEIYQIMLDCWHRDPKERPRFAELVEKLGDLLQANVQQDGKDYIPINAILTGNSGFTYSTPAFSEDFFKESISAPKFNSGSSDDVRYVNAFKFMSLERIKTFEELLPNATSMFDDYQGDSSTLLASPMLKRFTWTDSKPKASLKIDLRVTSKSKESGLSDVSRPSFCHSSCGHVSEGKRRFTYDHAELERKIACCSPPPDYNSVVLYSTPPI

[11] = Intrinsic clearance in mouse liver microsomes; type: ADME, Microsome; details: read-out: CLH
[12] = system: MKN-74; assay: Induction of apoptosis in human MKN74 cells assessed as early apoptotic cells at 3 uM incubated for 72 hrs by Annexin-V-FITC/propidium iodide staining-based flow cytometric analysis (reference value: 1.98%); type: functional
[13] = system: HT-29; assay: Induction of apoptosis in human HT-29 cells assessed as early apoptotic cells at 0.3 uM incubated for 72 hrs by Annexin-V-FITC/propidium iodide staining-based flow cytometric analysis (reference value: 3.18%); type: functional
[14] = system: HT-29; assay: Induction of apoptosis in human HT-29 cells assessed as early apoptotic cells at 1 uM incubated for 72 hrs by Annexin-V-FITC/propidium iodide staining-based flow cytometric analysis (reference value: 3.18%); type: functional
[15] = system: HUVEC; assay: Induction of apoptosis in human HUVEC cells assessed as late apoptotic cells at 3 uM incubated for 48 hrs by Annexin-V-FITC/propidium iodide staining-based flow cytometric analysis (reference value: 3.48%); type: functional
[16] = system: HepG2; assay: Inhibition of colony formation in human HepG2 cells at 1 uM measured after 14 days by crystal violet staining-based assay; type: functional, cell-based
In short: (§1)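 Cells plated and exposed to test agent at a range of concentrations for 14 days, then colonies counted. Colony formation expressed relative to vehicle-treated cells as mean ± SEM. Significance versus vehicle by unpaired two-tailed Student's t-test.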

[17] = system: MKN-74; assay: Induction of apoptosis in human MKN74 cells incubated for 72 hrs by Annexin-V-FITC/propidium iodide staining-based flow cytometric analysis; type: functional, cell-based
[18] = system: HT-29; assay: Inhibition of colony formation in human HT-29 cells measured after 14 days by crystal violet staining-based assay; type: functional, cell-based; in short: as §1
[19] = biological target: Platelet-derived growth factor receptor beta (Homo sapiens, UniProt P09619); assay: Inhibition of N-terminal GST-fused human PDGFRbeta cytoplasmic domain (557 to 1106 (end) residues) expressed in baculovirus expression system using FAM-labeled peptide and ATP as substrate preincubated for 10 mins followed by substrate addition measured after 1 hr by mobility shift assay
Chain of Platelet-derived growth factor receptor beta (P09619 whole entry, the tested form may be a part): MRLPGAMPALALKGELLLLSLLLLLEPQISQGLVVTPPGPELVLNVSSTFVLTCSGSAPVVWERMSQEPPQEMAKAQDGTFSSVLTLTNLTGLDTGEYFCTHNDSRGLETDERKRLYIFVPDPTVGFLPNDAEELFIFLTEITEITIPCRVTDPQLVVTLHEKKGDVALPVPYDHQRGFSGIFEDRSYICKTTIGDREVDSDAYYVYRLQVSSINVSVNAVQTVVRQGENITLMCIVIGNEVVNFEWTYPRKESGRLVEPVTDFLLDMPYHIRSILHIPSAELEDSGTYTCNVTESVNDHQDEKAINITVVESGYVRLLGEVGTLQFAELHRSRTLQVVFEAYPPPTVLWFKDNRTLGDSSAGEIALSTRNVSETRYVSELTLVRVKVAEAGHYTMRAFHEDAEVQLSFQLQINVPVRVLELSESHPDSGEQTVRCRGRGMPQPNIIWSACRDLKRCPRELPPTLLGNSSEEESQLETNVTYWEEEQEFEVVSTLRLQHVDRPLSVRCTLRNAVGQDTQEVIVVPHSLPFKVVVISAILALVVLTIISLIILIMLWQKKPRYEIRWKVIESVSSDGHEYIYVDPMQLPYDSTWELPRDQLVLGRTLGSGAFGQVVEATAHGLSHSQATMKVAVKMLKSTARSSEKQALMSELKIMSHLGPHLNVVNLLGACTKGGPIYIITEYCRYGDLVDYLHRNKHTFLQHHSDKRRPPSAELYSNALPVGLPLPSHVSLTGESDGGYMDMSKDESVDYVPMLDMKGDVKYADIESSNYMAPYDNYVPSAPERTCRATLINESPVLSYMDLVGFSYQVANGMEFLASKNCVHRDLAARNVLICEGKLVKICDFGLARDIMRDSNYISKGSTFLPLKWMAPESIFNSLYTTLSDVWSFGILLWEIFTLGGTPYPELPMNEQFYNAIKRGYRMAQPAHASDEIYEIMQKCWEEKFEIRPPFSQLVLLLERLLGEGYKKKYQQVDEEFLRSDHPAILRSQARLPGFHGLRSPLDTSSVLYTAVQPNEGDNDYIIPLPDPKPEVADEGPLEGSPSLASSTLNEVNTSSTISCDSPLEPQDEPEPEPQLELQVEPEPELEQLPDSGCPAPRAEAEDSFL

[20] = Half life in mouse liver microsomes; type: ADME, Microsome
[21] = system: HepG2; assay: Induction of apoptosis in human HepG2 cells assessed as early apoptotic cells at 0.3 uM incubated for 72 hrs by Annexin-V-FITC/propidium iodide staining-based flow cytometric analysis (reference value: 1.08%); type: functional
[22] = system: HUVEC; assay: Induction of apoptosis in human HUVEC cells assessed as early apoptotic cells at 3 uM incubated for 48 hrs by Annexin-V-FITC/propidium iodide staining-based flow cytometric analysis (reference value: 3.63%); type: functional
[23] = system: HepG2; assay: Inhibition of receptor tyrosine kinase in human HepG2 cells assessed as reduction in AKT phosphorylation at Ser473 residue after 24 hrs by Western blotting analysis; type: cell-based
In short: (§2)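 Cells cultured overnight, then treated with compound at different concentrations for 24 h. About 1×10⁶ cells harvested and immunoblotted for p-AKT (Ser473), AKT, p-ERK (Thr202/Tyr204), ERK, with GAPDH as loading control. Detection by chemiluminescence and gel imaging. Blots shown are representative of several experiments.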

[24] = system: HepG2; assay: Inhibition of colony formation in human HepG2 cells measured after 14 days by crystal violet staining-based assay; type: functional, cell-based; in short: as §1
[25] = biological target: Tyrosine-protein kinase Lyn (Homo sapiens, UniProt P07948); assay: Inhibition of LYN (unknown origin) using FAM-labeled peptide and ATP as substrate preincubated for 10 mins followed by substrate addition measured after 1 hr by mobility shift assay
Chain of Tyrosine-protein kinase Lyn (P07948 whole entry): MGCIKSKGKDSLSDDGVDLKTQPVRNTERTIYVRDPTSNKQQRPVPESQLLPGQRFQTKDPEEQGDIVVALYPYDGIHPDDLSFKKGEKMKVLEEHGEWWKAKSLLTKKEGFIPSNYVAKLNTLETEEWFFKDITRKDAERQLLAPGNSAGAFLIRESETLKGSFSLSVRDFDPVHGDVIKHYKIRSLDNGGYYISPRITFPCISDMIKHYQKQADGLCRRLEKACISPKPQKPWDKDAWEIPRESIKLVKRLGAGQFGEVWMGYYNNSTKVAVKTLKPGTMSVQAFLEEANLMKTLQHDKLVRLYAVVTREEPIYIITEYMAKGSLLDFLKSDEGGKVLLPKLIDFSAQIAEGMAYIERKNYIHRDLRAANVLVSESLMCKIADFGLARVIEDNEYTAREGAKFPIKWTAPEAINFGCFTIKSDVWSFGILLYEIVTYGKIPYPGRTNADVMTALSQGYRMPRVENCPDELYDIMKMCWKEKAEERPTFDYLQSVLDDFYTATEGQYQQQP

[26] = system: HT-29; assay: Inhibition of receptor tyrosine kinase in human HT-29 cells assessed as reduction in AKT phosphorylation at Ser473 residue after 24 hrs by Western blotting analysis; type: cell-based; in short: as §2
[27] = biological target: T1, Cyclin-dependent kinase 2; assay: Inhibition of CDK2 (unknown origin) at 1 uM using FAM-labeled peptide and ATP as substrate preincubated for 10 mins followed by substrate addition measured after 1 hr by mobility shift assay
[28] = system: HUVEC; assay: Induction of apoptosis in human HUVEC cells assessed as late apoptotic cells at 0.3 uM incubated for 48 hrs by Annexin-V-FITC/propidium iodide staining-based flow cytometric analysis (reference value: 3.48%); type: functional
[29] = Inhibition of N-terminal GST-tagged human recombinant PDGFRalpha D842I mutant expressed in baculovirus-infected Sf9 cells using FAM-labeled peptide and ATP as substrate preincubated for 10 mins followed by substrate addition measured after 1 hr by mobility shift assay
[30] = Toxicity in nu/nu mouse xenografted with human HT-29 cells assessed as effect on body weight at 100 mg/kg, po qd for 18 days; type: organism-based; details: in vivo, 432 h
In short: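 Female nu/nu mice, 4–6 weeks old, implanted subcutaneously in the right flank with HT-29 cells (2×10⁶/mL). Once tumours reached 200 mm³, mice randomised to groups (n = 6) and dosed orally once daily at 100 mg/kg for 18 days. Body weight monitored during treatment. Results given as mean ± SD.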

COC(=O)c1ccc2c(c1)NC(=O)/C2=C(\Nc1ccc(-n2c(C)ccc2CN2CCN(C)CC2)cc1)c1ccccc1 showed a viability at 0.3 µM [1] of 73.5%, an IC50 [2] of 23 nM and an Activity [3] of 88.27%. For the same molecule, the inhibition [4] was “inactive”, the Activity [5] was “Dose-dependent effect” and the CLint scaled [6] was 82 mL/min/kg. For the same molecule, the Activity [7] was 22.1%, the Activity [8] was 11.99% and the IC50 [9] was > 1000 nM. The IC50 [10] was 31 nM, the CLint scaled [11] was 436 mL/min/kg and the Activity [12] was 8.01%. The Activity [13] was 3.35%, the Activity [14] was 1.52% and the Activity [15] was 9.06%. For the same molecule, the inhibition [16] was “Active”, the Activity [17] was “Dose-dependent effect” and the inhibition [18] was “Dose-dependent effect”. It also gave an IC50 [19] of 9.9 nM, a half-life [20] of 12.5 min and an Activity [21] of 1.81%. For the same molecule, the Activity [22] was 55.63%, the inhibition [23] was “Dose-dependent effect” and the inhibition [24] was “Dose-dependent effect”. For the same molecule, the IC50 [25] was 16 nM, the inhibition [26] was “Dose-dependent effect” and the inhibition [27] was “inactive”. For the same molecule, the Activity [28] was 2.76%, the IC50 [29] was 7 nM and the Activity [30] was “Non-Toxic”.

— ChEMBL document CHEMBL4622841, “Structural modifications of indolinones bearing a pyrrole moiety and discovery of a multi-kinase inhibitor with potent antitumor activity” (Bioorg Med Chem, 2020)
